Read-outs that look alike come from different tables or passages of the source.
What was measured:
Assay in all cases: Growth inhibition assay
Assay type in all cases: cell-based, human
Caki-1 cancer = conditions: for efficacy (maximum growth inhibition observed): 1 to 12.5 µmol/L; for EC50: read-out: potency (EC50, concentration needed to induce half maximal efficacy)
In short: (§1)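 Stock is 0.01 mol/L in DMSO, kept at −20°C under subdued light. Cells get 1–12.5 µmol/L or equal-volume DMSO, in triplicate, for 48 h. Growth index is mean treated OD over mean control OD, plotted against concentration. Maximal inhibition comes by nonlinear regression from plots of 2–3 independent experiments.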

786-O cancer = conditions: for efficacy (maximum growth inhibition observed): 48 h, 1 to 12.5 µmol/L; for EC50: read-out: potency (EC50, concentration needed to induce half maximal efficacy), 48 h
In short: as §1

HK-2 normal = conditions: 48 h; for efficacy (maximum growth inhibition observed): 1 to 12.5 µmol/L; for EC50: read-out: potency (EC50, concentration needed to induce half maximal efficacy)
In short: as §1

RTC91696 normal = conditions: RTC91696 normal, 48 h, single experiments; for efficacy (maximum growth inhibition observed): 1 to 12.5 µmol/L; for EC50: read-out: potency (EC50, concentration needed to induce half maximal efficacy)

| Compound | efficacy (maximum growth inhibition observed) (Caki-1 cancer; Caki-1 cancer, 48 h) | EC50 (Caki-1 cancer; Caki-1 cancer, 48 h) [µM] | efficacy (maximum growth inhibition observed) (786-O cancer) | EC50 (786-O cancer) [µM] | efficacy (maximum growth inhibition observed) (HK-2 normal; HK-2 normal) | EC50 (HK-2 normal; HK-2 normal) [µM] | efficacy (maximum growth inhibition observed) (RTC91696 normal) | EC50 (RTC91696 normal) [µM] | EC50 (Caki-1 cancer; Homo sapiens, CAKI-1, 48 h) [µM] | EC50 (HK-2 normal; Homo sapiens) [µM] |
| --- | --- | --- | --- | --- | --- | --- | --- | --- | --- | --- |
| CC1(C)CC(C)(C)c2cc(NC(=O)Nc3ccc([N+](=O)[O-])cc3)ccc2S1 [SHetC2] | 85.71% ± 4.53% | 4.91 ± 0.29 | 78.53% ± 6.11% | 7.48 ± 0.34 | 52.67% ± 1.84% | 4.47 ± 0.49 | 52.31% ± 7.38% | 7.67 ± 0.49 |  |  |
| COC(=O)c1ccc(NC(=O)Nc2ccc3c(c2)C(C)(C)CC(C)(C)S3)cc1 [SHetD3] | 56.99% ± 12.12% | 7.14 ± 0.22 | 61.52% ± 1.44% | 7.15 ± 0.81 | 26.37% ± 0.22% | 6.91 ± 0.66 | 46.27% ± 0.95% | 9.42 ± 0.43 |  |  |
| COC(=O)c1ccc(NC(=S)Nc2ccc3c(c2)C(C)(C)CC(C)(C)S3)cc1 [SHetD4] | 38.67% ± 1.50% | 7.56 ± 0.15 | 44.55% ± 17.56% | 5.08 ± 0.71 | 43.67% ± 0.44% | 7.42 ± 0.2 | 37.74% ± 6.61% | 5.36 ± 0.6 |  |  |
| COC(=O)c1cccc(NC(=S)Nc2ccc3c(c2)C(C)(C)CC(C)(C)S3)c1 [SHetD5] | 34.10% ± 1.20% | 7.22 ± 0.25 | 41.80% ± 16.91% | 5.14 ± 0.7 | 47.97% ± 1.00% | 4.96 ± 0.25 |  |  |  |  |
| CC1=C(/C=C/C(C)=C/C=C/C(C)=C/C(=O)O)C(C)(C)CCC1 [t-RA, trans-retinoic acid, reference compound] | 6.46% ± 9.40% |  | 0.00% ± 1.43% |  | 15.81% ± 0.47% |  |  |  | 4.64 ± 1.14 | 6.28 ± 2.19 |

From paper PMC2888972 (Molecular cancer therapeutics, 2009)
